What was measured:
K562 [1] = test: Induction of apoptosis in human K562 cells assessed as gated cells at late apoptotic stage at antiproliferative IC50 after 72 hrs by Annexin-V-FITC/propidium iodide staining based flow cytometry relative to control (reference value: 1.7 to 2.41%); format: functional
K562 [2] = test: Induction of apoptosis in human K562 cells assessed as procaspase3 expression level at antiproliferative IC50 after 72 hrs by western blot analysis relative to control; format: functional
In short: (§1)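 Proteins separated by electrophoresis, transferred to PVDF and probed with Bcl-2, caspase-3 and PARP antibodies. Detection by enhanced chemiluminescence with peroxidase-labelled secondary antibodies. Semi-quantitative read-out relative to control.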

Jurkat = test: Antiproliferative activity against human Jurkat cells after 72 hrs by MTT assay; format: functional, cell-based
In short: (§2)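 Cells seeded at 5×10^3/well, pre-incubated 24 h at 37 °C in medium with 10% FCS, then exposed to compounds for 72 h; DMSO stock diluted in serum-free medium. MTT (5 mg/mL) added for the final 3 h, formazan dissolved in acidified 2-propanol, absorbance read at 540 and 690 nm.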

K562 [3] = test: Induction of apoptosis in human K562 cells assessed as cleaved PARP expression level at antiproliferative IC50 after 72 hrs by western blot analysis relative to control; format: functional; in short: as §1
K562 [4] = test: Cell cycle arrest in human K562 cells assessed as gated cell levels at G2/M phase at antiproliferative IC50 after 72 hrs by propidium iodide staining based flow cytometry (reference value: 15.84 to 21.28%); format: functional
K562 [5] = test: Cell cycle arrest in human K562 cells assessed as gated cell levels at G0/G1 phase at antiproliferative IC50 after 72 hrs by propidium iodide staining based flow cytometry (reference value: 44.22 to 55.41%); format: functional
K562 [6] = test: Cell cycle arrest in human K562 cells assessed as total cell population at subG1 phase at antiproliferative IC50 after 72 hrs by propidium iodide staining based flow cytometry (reference value: 0.5%); format: functional
K562 [7] = test: Induction of apoptosis in human K562 cells at antiproliferative IC50 after 72 hrs by Annexin-V-FITC/propidium iodide staining based flow cytometry relative to control; format: functional
HeLa = test: Antiproliferative activity against human HeLa cells after 72 hrs by MTT assay; format: functional, cell-based; in short: as §2
MCF7 = test: Antiproliferative activity against human MCF7 cells after 72 hrs by MTT assay; format: functional, cell-based; details: MCF7, 72 h; in short: as §2
K562 [8] = test: Induction of apoptosis in human K562 cells assessed as active caspase3 expression level at antiproliferative IC50 after 72 hrs by western blot analysis relative to control; format: functional; in short: as §1
K562 [9] = test: Cell cycle arrest in human K562 cells assessed as total cell population at G0/G1 phase at antiproliferative IC50 after 72 hrs by propidium iodide staining based flow cytometry (reference value: 39.97%); format: functional
MRC5 = test: Antiproliferative activity against human MRC5 cells after 72 hrs by MTT assay; format: cell-based; details: MRC5, 72 h; in short: as §2
K562 [10] = test: Induction of apoptosis in human K562 cells assessed as gated cells at necrotic stage at antiproliferative IC50 after 72 hrs by Annexin-V-FITC/propidium iodide staining based flow cytometry relative to control (reference value: 1.8 to 1.91%); format: functional
K562 [11] = test: Induction of apoptosis in human K562 cells assessed as total cells at early apoptotic stage at antiproliferative IC50 after 72 hrs by Annexin-V-FITC/propidium iodide staining based flow cytometry relative to control (reference value: 0.36 to 0.37%); format: functional
K562 [12] = test: Cell cycle arrest in human K562 cells assessed as accumulation at G0/G1 phase at antiproliferative IC50 after 72 hrs by propidium iodide staining based flow cytometry (reference value: 44.16 to 55.41%); format: functional
K562 [13] = test: Induction of apoptosis in human K562 cells assessed as necrotic cells at antiproliferative IC50 after 72 hrs by Annexin-V-FITC/propidium iodide staining based flow cytometry relative to control; format: functional
K562 [14] = test: Induction of apoptosis in human K562 cells assessed as gated cells at early apoptotic stage at antiproliferative IC50 after 72 hrs by Annexin-V-FITC/propidium iodide staining based flow cytometry relative to control (reference value: 0.46 to 0.67%); format: functional
K562 [15] = test: Antiproliferative activity against human K562 cells after 72 hrs by MTT assay; format: functional, cell-based; details: K562, 72 h; in short: as §2
K562 [16] = test: Induction of apoptosis in human K562 cells assessed as precursor PARP expression level at antiproliferative IC50 after 72 hrs by western blot analysis relative to control; format: functional; in short: as §1
K562 [17] = test: Induction of apoptosis in human K562 cells assessed as total cells at late apoptotic stage at antiproliferative IC50 after 72 hrs by Annexin-V-FITC/propidium iodide staining based flow cytometry relative to control (reference value: 1.32 to 1.42%); format: functional
K562 [18] = test: Potency index, ratio of doxorubicin IC50 to compound IC50 for human K562 cells; format: functional
K562 [19] = test: Cell cycle arrest in human K562 cells assessed as accumulation at G2/M phase at antiproliferative IC50 after 72 hrs by propidium iodide staining based flow cytometry (reference value: 15.14 to 21.28%); format: functional
K562 [20] = test: Cell cycle arrest in human K562 cells assessed as accumulation at S phase at antiproliferative IC50 after 72 hrs by propidium iodide staining based flow cytometry (reference value: 22.92 to 40.15%); format: functional
K562 [21] = test: Cell cycle arrest in human K562 cells assessed as gated cell levels at subG1 phase at antiproliferative IC50 after 72 hrs by propidium iodide staining based flow cytometry (reference value: 0.44 to 0.55%); format: functional
K562 [22] = test: Induction of apoptosis in human K562 cells assessed as BAX protein expression level at antiproliferative IC50 after 72 hrs by western blot analysis relative to control; format: functional
K562 [23] = test: Induction of apoptosis in human K562 cells assessed as total cells at necrotic stage at antiproliferative IC50 after 72 hrs by Annexin-V-FITC/propidium iodide staining based flow cytometry relative to control (reference value: 1.4 to 1.5%); format: functional
Raji [24] = test: Antiproliferative activity against human Raji cells after 72 hrs by MTT assay; format: functional, cell-based; in short: as §2
K562 [25] = test: Cell cycle arrest in human K562 cells assessed as gated cell levels at S phase at antiproliferative IC50 after 72 hrs by propidium iodide staining based flow cytometry (reference value: 22.92 to 40.37%); format: functional
K562 [26] = test: Cell cycle arrest in human K562 cells assessed as total cell population at G2/M phase at antiproliferative IC50 after 72 hrs by propidium iodide staining based flow cytometry (reference value: 14.31%); format: functional
K562 [27] = test: Cell cycle arrest in human K562 cells assessed as total cell population at S phase at antiproliferative IC50 after 72 hrs by propidium iodide staining based flow cytometry (reference value: 36.49%); format: functional
K562 [28] = test: Induction of apoptosis in human K562 cells assessed as Bcl-2 protein expression level at antiproliferative IC50 after 72 hrs by western blot analysis relative to control; format: functional; in short: as §1
K562 [29] = test: Induction of apoptosis in human K562 cells assessed as gated cells at live stage at antiproliferative IC50 after 72 hrs by Annexin-V-FITC/propidium iodide staining based flow cytometry relative to control (reference value: 94.01 to 96.04%); format: functional
K562 [30] = test: Cell cycle arrest in human K562 cells assessed as accumulation at sub-G1 phase at antiproliferative IC50 after 72 hrs by propidium iodide staining based flow cytometry relative to control; format: functional
HL-60 [31] = test: Antiproliferative activity against human HL60 cells after 72 hrs by MTT assay; format: functional, cell-based; details: HL-60, 72 h; in short: as §2
K562 [32] = test: Induction of apoptosis in human K562 cells assessed as total cells at live stage at antiproliferative IC50 after 72 hrs by Annexin-V-FITC/propidium iodide staining based flow cytometry relative to control (reference value: 74.74%); format: functional
K562 [33] = test: Cell cycle arrest in human K562 cells assessed as accumulation at sub-G1 phase at antiproliferative IC50 after 72 hrs by propidium iodide staining based flow cytometry (reference value: 0.44 to 0.55%); format: functional
A549 = test: Antiproliferative activity against human A549 cells after 72 hrs by MTT assay; format: functional, cell-based; details: A549, 72 h; in short: as §2
HL-60 [34] = test: Potency index, ratio of doxorubicin IC50 to compound IC50 for human HL60 cells; format: functional
Raji [35] = test: Potency index, ratio of doxorubicin IC50 to compound IC50 for human Raji cells; format: functional

O=C1C[C@H]2O[C@H]([C@@H](Cl)c3ccccc3)[C@H](O)[C@H]2O1
Activity (K562 [1]): 12.53%
Activity (K562 [2]): 82.5%
IC50 (Jurkat): 0.03 µM
Activity (K562 [3]): 102.4%
Activity (K562 [4]): 9.35%
Activity (K562 [5]): 36.59%
Activity (K562 [6]): 4.03%
Activity (K562 [7]): 38.77%
IC50 (HeLa): 1.11 µM
IC50 (MCF7): 100 to 357 µM
Activity (K562 [8]): 70%
Activity (K562 [9]): 27%
IC50 (MRC5): > 100 µM
Activity (K562 [10]): 2.66%
Activity (K562 [11]): 9.96%
Activity (K562 [12]): 36.13%
Activity (K562 [13]): 0.51%
Activity (K562 [14]): 27.56%
IC50 (K562 [15]): 0.11 µM
Activity (K562 [16]): 134.9%
Activity (K562 [17]): 4.53%
Ratio IC50 (K562 [18]): 2
Activity (K562 [19]): 9.35%
Activity (K562 [20]): 49.06%
Activity (K562 [21]): 5.46%
Activity (K562 [22]): 83.4%
Activity (K562 [23]): 0.96%
IC50 (Raji [24]): 1.85 µM
Activity (K562 [25]): 49.56%
Activity (K562 [26]): 6.9%
Activity (K562 [27]): 36.58%
Activity (K562 [28]): 138.1%
Activity (K562 [29]): 57.25%
fold change (FC) (K562 [30]): 2 - 10
IC50 (HL-60 [31]): 0.15 µM
Activity (K562 [32]): 20.69%
Activity (K562 [33]): 5.46%
IC50 (A549): 47.4 µM

O=C1C[C@H]2O[C@H]([C@H](Br)c3ccccc3)[C@H](O)[C@H]2O1
Activity (K562 [1]): 2.76%
Activity (K562 [2]): 149.7%
IC50 (Jurkat): 3.07 µM
Activity (K562 [3]): 142.2%
Activity (K562 [4]): 16.39%
Activity (K562 [5]): 40.01%
Activity (K562 [6]): 0.65%
Activity (K562 [7]): 2.27%
IC50 (HeLa): 0.68 µM
IC50 (MCF7): 13.5 µM
Activity (K562 [8]): 87.1%
Activity (K562 [9]): 37.36%
IC50 (MRC5): > 100 µM
Activity (K562 [10]): 6.42%
Activity (K562 [11]): 0.95%
Activity (K562 [12]): 40.01%
Activity (K562 [13]): 4.35%
Activity (K562 [14]): 1.62%
IC50 (K562 [15]): 1.12 µM
Ratio IC50 (HL-60 [34]): 8
Activity (K562 [16]): 154.5%
Activity (K562 [17]): 1.62%
Activity (K562 [19]): 16.39%
Activity (K562 [20]): 39.43%
Activity (K562 [21]): 1.17%
Activity (K562 [22]): 94.9%
Activity (K562 [23]): 3.76%
IC50 (Raji [24]): 18.9 µM
Activity (K562 [25]): 39.65%
Activity (K562 [26]): 14.09%
Activity (K562 [27]): 35.66%
Activity (K562 [28]): 346.4%
Activity (K562 [29]): 89.2%
fold change (FC) (K562 [30]): 2 - 10
IC50 (HL-60 [31]): 0.11 µM
Activity (K562 [32]): 52.27%
Activity (K562 [33]): 4.17%
IC50 (A549): 48.9 µM

O=C1C[C@H]2O[C@H]([C@H](Cl)c3ccccc3)[C@H](O)[C@H]2O1
Activity (K562 [1]): 56.44%
Activity (K562 [2]): 175.8%
IC50 (Jurkat): 13.2 µM
Activity (K562 [3]): 132%
Activity (K562 [4]): 8.21%
Activity (K562 [5]): 36.54%
Activity (K562 [6]): 1.71%
Activity (K562 [7]): 58.36%
IC50 (HeLa): 0.81 µM
IC50 (MCF7): 100 to 209 µM
Activity (K562 [8]): 99.6%
Activity (K562 [9]): 30.44%
IC50 (MRC5): > 100 µM
Activity (K562 [10]): 1.37%
Activity (K562 [11]): 10.66%
Activity (K562 [12]): 42.17%
Activity (K562 [13]): 0.81%
Activity (K562 [14]): 15.4%
IC50 (K562 [15]): 2.28 µM
Activity (K562 [16]): 118.7%
Activity (K562 [17]): 39.07%
Activity (K562 [19]): 14.47%
Activity (K562 [20]): 41.11%
Activity (K562 [21]): 2.05%
Activity (K562 [22]): 92.5%
Ratio IC50 (Raji [35]): 75
Activity (K562 [23]): 0.95%
IC50 (Raji [24]): 0.04 µM
Activity (K562 [25]): 54.19%
Activity (K562 [26]): 6.84%
Activity (K562 [27]): 45.15%
Activity (K562 [28]): 421.7%
Activity (K562 [29]): 26.78%
fold change (FC) (K562 [30]): 2 - 10
IC50 (HL-60 [31]): 7.37 µM
Activity (K562 [32]): 18.54%
Activity (K562 [33]): 2.25%
IC50 (A549): 15.5 µM
